Assay results pooled from the literature.
Each line is one published result; the experiments were not run side by side.
M-phase phosphoprotein 8 chromodomain: M-phase phosphoprotein 8, chromodomain (Homo sapiens, UniProt Q99549)
HTR1A: 5-hydroxytryptamine receptor 1A (HTR1A, Homo sapiens, UniProt P08908)
ESR1: Estrogen receptor (ESR1, Homo sapiens, UniProt P03372)
AChE: AChE (Phlebotomus papatasi, UniProt M1F887)

| SMILES | target | observed | action | technique | endpoint | result |
| --- | --- | --- | --- | --- | --- | --- |
| CCN(CCCC[C@H](NC(=O)[C@H](C)NC(=O)[C@H](C)NC(=O)[C@H](Cc1ccccc1)NC(=O)c1cccnc1)C(=O)N[C@@H](CO)C(N)=O)C(C)C | M-phase phosphoprotein 8 chromodomain | cell-free assay | – | TR-FRET | IC50 | 3400 nM |
| NCCc1c[nH]c2ccc(Cl)cc12 | HTR1A | ligand displacement | – | radioligand | Ki | 5.5 nM |
| CCN(CCCC[C@H](NC(=O)[C@H](CC(C)C)NC(=O)[C@H](C)NC(=O)[C@H](CC1CCCCC1)NC(=O)c1cccnc1)C(=O)N[C@@H](CO)C(N)=O)C(C)C | M-phase phosphoprotein 8 chromodomain | cell-free assay | – | TR-FRET | IC50 | 1500 nM |
| C[C@]1(O)CC[C@H]2[C@@H]3CCC4=CC(=O)CCC4=C3CC[C@@]21C | ESR1 | reporter gene | agonist | – | EC50 | 4230 nM |
| C=CC[N+](C)(C)c1ccc(CCC(=O)CCc2ccc([N+](C)(C)CC=C)cc2)cc1 | AChE | enzyme activity | inhibitor | – | IC50 | 30 nM |
| C[C@]12CC[C@H]3[C@@H](CCC4=C[C@@H](O)CC[C@@H]43)[C@@H]1CC[C@@H]2O | ESR1 | ligand displacement | – | – | IC50 | 134 nM |
| NCCc1c[nH]c2ccc(F)cc12 | HTR1A | ligand displacement | – | radioligand | Ki | 18 nM |
| CNC(=O)Oc1ccc2c(c1)[C@]1(C)CCN(C)[C@@H]1N2C | AChE | enzyme activity | inhibitor | – | IC50 | 9 nM |
